Measurements gathered from unrelated publications.
Compare with care: the assays were run in different laboratories.
Transmembrane protease serine 6: Transmembrane protease serine 6 (Homo sapiens, UniProt Q8IU80)
Palmitoyl-protein thioesterase 1: Palmitoyl-protein thioesterase 1 (Homo sapiens, UniProt P50897)

N=C(N)NCCC[C@H](NC(=O)[C@H](Cc1ccc(OCc2ccccc2)cc1)NC(=O)[C@H](Cc1cscn1)NC(=O)CCc1ccccc1)C(=O)c1nc2ccccc2s1
remaining activity (Transmembrane protease serine 6; enzyme activity, inhibitor; 0.1 µM): 8%

O=C1OCCN1/N=C/c1ccc([N+](=O)[O-])o1
inhibition (Palmitoyl-protein thioesterase 1; enzyme activity, inhibitor; 125 µM): 29%

CC(C)[C@@H](CC(=O)N[C@@H](CCCNC(=N)N)C(=O)c1nc2ccccc2s1)NC(=O)[C@H](Cc1cscn1)NC(=O)CCc1ccccc1
remaining activity (Transmembrane protease serine 6; enzyme activity, inhibitor; 0.1 µM): 100%

Cc1cc([C@@H](C)Nc2ccccc2C(=O)O)c2nc(N3CCC(F)(F)CC3)c(C#N)c(=O)n2c1
remaining binding (Epidermal growth factor receptor (EGFR, Homo sapiens, UniProt P00533, L858R); binding, competition with immobilised ligand; 1 µM): 100%

CC(C)(C)[C@H](NC(=O)[C@H](Cc1cscn1)NC(=O)CCc1ccccc1)C(=O)N[C@@H](CCCNC(=N)N)C(=O)c1nc2ccccc2s1
remaining activity (Transmembrane protease serine 6; enzyme activity, inhibitor; 0.1 µM): 55%

NCCCCCC(=O)O
inhibition (Palmitoyl-protein thioesterase 1; enzyme activity, inhibitor; 312 µM): 17.1%

COc1cc(-c2cncc3c2CN(C)Cc2cc(N4CCNCC4)ccc2-3)cc(OC)c1OC
remaining activity (Epidermal growth factor receptor (EGFR, Homo sapiens, UniProt P00533); enzyme activity, inhibitor; 1 µM): 93%

CNc1ncc2c(/C=C/C(=O)N3CCC(OC)CC3)nn(Cc3cccc(C(F)(F)F)c3)c2n1
remaining activity (Non-receptor tyrosine-protein kinase TYK2 (TYK2, Homo sapiens, UniProt P29597); enzyme activity, inhibitor, radiometric; 1 µM): 91%

C=CC(=O)N1CCC(COCC(=O)N2CCN(c3nc(-c4cnc(N)nc4C(F)F)nc(N4CCOC[C@@H]4C)n3)CC2)CC1
remaining binding (Serine/threonine-protein kinase PRP4 homolog (PRPF4B, Homo sapiens, UniProt Q13523); binding, competition with immobilised ligand; 1 µM): 84%
